# From ChEMBL document CHEMBL1145081, “Effects of the substitution of Phe4 in the opioid peptide [D-Ala8]dynorphin A-(1-11)NH2” (J Med Chem, 2003)
# Assays:
# [1] = target: Kappa-type opioid receptor (Rattus norvegicus) (UniProt P34975); test: Inhibition of Forskolin-Stimulated Adenylyl Cyclase in CHO cells expressing Opioid receptor kappa 1 at 10 uM relative to 100 nM Dyn A-(1-13)NH(2); assay type: functional, cell-based
# Method in brief: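 Same κ-CHO forskolin (50 μM, 40 min, 37°) cyclic AMP assay, with phosphodiesterase and peptidase inhibitors. Maximal percent inhibition by peptide at 10 μM, expressed relative to the inhibition given by 100 nM Dyn A-(1-13)NH2. Cyclic AMP counts corrected for recovery using a [14C]cyclic AMP tracer.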
# Mu-type opioid receptor = Mu-type opioid receptor (Rattus norvegicus, UniProt P33535); test: Binding affinity towards rat Opioid receptor mu 1 expressed in CHO cells of chinese hamster ovary was determined using [3H]DAMGO; assay type: cell-based
# Method in brief: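 [3H]DAMGO displacement on cloned rat μ-opioid receptors stably expressed in CHO cells. Nonspecific binding defined with 10 μM unlabeled DAMGO. Peptidase inhibitors (10 μM bestatin, 30 μM captopril, 50 μM L-leucyl-L-leucine) and 3 mM Mg2+ included. Mean ± SEM, at least three separate assays.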
# [2] = target: T1, Delta-type opioid receptor (Mus musculus, UniProt P32300); test: Binding affinity towards mouse Opioid receptor delta 1 expressed in CHO cells of chinese hamster ovary was determined using [3H]-[…] as radioligand; assay type: cell-based
# Method in brief: (§1)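 Competition binding against [3H]DPDPE on cloned mouse δ-opioid receptors stably expressed in CHO cells. Nonspecific binding defined with 10 μM unlabeled DPDPE. Peptidase inhibitors present (10 μM bestatin, 30 μM captopril, 50 μM L-leucyl-L-leucine) plus 3 mM Mg2+. Mean ± SEM from at least three separate assays.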
# [3] = target: T2, Kappa-type opioid receptor (Rattus norvegicus, UniProt P34975); test: Binding affinity towards rat Opioid receptor kappa 1 expressed in CHO cells of chinese hamster ovary was determined using [3H]diprenorphine as radioligand; assay type: cell-based
# Method in brief: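 Cloned rat κ-opioid receptors stably expressed in CHO cells; affinity from competitive inhibition of [3H]diprenorphine binding. Nonspecific binding defined with 10 μM unlabeled Dyn A-(1-13)NH2. Assay buffer held 10 μM bestatin, 30 μM captopril, 50 μM L-leucyl-L-leucine and 3 mM Mg2+. Mean ± SEM, at least three separate assays.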
# [4] = target: T2, Kappa-type opioid receptor; test: Inhibition of Forskolin-Stimulated Adenylyl Cyclase in CHO cells expressing Opioid receptor kappa 1; assay type: functional, cell-based
# Method in brief: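 CHO cells stably expressing cloned rat κ-opioid receptors. Cultures incubated 40 min at 37° with 50 μM forskolin and varying peptide concentrations. Present: 50 μM RO20-1724 (phosphodiesterase inhibitor), plus 10 μM bestatin, 30 μM captopril and 50 μM L-leucyl-L-leucine. [3H]cyclic AMP counted, with [14C]cyclic AMP added for recovery correction. Mean ± SEM, generally n ≥ 3, some n = 2.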
# [5] = target: T3, Opioid receptors; mu/kappa/delta (Homo sapiens) (UniProt P41145+P41143+P35372); test: Selectivity for kappa/Mu/Delta receptors was determined; 1/14/>377; assay type: protein assay
# [6] = target: T3, Opioid receptors; mu/kappa/delta (Homo sapiens); test: Selectivity for kappa/Mu/Delta receptors was determined 1/1.7/90; assay type: protein assay
# [7] = target: T3, Opioid receptors; mu/kappa/delta (Homo sapiens); test: Selectivity for kappa/Mu/Delta receptors was determined; 1/44/765; assay type: protein assay
# [8] = target: T1, Delta-type opioid receptor; test: Binding affinity towards mouse Opioid receptor delta 1 expressed in CHO cells of chinese hamster ovary was determined using [3H][…] as radioligand; assay type: cell-based; method in brief: as §1
# T1 sequence (P32300 whole entry): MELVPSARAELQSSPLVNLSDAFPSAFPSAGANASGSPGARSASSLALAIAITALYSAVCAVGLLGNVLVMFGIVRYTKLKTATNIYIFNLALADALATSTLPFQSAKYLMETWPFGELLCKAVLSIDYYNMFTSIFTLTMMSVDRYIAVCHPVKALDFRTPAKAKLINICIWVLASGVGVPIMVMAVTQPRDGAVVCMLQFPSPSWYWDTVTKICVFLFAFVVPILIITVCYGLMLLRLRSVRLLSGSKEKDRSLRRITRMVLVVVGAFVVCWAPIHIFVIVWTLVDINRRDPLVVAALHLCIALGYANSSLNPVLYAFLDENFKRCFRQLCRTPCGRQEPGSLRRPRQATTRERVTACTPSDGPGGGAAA
# Sequence of Mu-type opioid receptor (P33535 whole entry): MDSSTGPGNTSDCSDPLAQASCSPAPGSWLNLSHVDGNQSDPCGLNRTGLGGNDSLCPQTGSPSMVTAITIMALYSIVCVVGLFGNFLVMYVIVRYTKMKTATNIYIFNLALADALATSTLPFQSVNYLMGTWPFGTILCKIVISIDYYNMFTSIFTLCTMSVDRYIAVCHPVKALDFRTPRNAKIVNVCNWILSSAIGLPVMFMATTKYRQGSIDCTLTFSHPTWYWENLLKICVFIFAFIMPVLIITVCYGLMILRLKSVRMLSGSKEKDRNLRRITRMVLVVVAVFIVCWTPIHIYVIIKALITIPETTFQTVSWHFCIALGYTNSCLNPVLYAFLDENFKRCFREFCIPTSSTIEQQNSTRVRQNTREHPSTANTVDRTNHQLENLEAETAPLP
# T3 sequence (P35372 whole entry, looked up): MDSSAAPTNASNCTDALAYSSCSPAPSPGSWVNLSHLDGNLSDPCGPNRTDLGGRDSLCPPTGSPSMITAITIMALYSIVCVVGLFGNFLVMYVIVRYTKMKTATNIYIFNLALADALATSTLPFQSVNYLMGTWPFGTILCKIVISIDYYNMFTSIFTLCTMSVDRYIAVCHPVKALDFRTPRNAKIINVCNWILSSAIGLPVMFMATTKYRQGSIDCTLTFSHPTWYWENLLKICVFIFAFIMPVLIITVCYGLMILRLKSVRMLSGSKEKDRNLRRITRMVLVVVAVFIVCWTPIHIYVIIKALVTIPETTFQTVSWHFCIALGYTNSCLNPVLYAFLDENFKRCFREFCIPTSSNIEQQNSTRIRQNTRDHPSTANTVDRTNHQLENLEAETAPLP
# T3 sequence (P41143 whole entry, looked up): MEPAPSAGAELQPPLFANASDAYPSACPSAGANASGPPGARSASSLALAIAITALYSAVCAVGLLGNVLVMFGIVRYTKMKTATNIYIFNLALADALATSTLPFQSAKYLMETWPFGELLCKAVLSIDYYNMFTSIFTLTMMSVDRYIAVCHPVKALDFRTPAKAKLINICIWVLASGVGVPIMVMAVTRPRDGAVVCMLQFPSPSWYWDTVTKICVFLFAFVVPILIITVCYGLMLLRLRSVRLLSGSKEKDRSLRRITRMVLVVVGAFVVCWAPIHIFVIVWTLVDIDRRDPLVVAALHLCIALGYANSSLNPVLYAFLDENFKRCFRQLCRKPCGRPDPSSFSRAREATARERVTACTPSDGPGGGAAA
# T3 sequence (P41145 whole entry, looked up): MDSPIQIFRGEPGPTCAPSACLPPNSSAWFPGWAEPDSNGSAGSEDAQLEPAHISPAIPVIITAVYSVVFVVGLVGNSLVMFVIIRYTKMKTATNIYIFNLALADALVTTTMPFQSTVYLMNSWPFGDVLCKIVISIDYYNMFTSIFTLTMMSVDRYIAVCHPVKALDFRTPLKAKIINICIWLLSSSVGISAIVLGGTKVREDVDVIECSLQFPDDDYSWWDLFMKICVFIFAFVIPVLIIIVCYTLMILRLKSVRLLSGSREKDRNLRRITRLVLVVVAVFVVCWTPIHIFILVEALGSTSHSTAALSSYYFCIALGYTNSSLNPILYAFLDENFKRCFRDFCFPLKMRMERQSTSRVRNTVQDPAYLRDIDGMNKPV
# Sequence of Kappa-type opioid receptor (Rattus norvegicus) (P34975 whole entry): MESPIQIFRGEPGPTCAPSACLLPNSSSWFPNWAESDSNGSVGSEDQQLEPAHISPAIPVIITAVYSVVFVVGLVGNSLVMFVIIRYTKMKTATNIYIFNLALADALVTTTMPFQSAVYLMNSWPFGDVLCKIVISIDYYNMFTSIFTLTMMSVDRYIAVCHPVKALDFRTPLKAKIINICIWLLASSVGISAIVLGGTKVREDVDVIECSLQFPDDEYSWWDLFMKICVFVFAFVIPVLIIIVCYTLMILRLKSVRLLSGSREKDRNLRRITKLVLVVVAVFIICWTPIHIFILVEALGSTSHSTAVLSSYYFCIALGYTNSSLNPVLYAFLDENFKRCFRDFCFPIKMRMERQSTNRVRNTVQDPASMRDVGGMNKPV
# T2 sequence (P34975 whole entry): as above
SMILES,Max response [1] [%],Ki (Mu-type opioid receptor; cho) [nM],Ki ([2]; cho) [nM],Ki [3] [nM],EC50 ([4]; cho) [nM],Ki (Mu-type opioid receptor) [nM],Ki [2] [nM],EC50 [4] [nM],other results
CC(C)C[C@H](NC(=O)[C@]1(NC(=O)CNC(=O)CNC(=O)[C@@H](N)Cc2ccc(O)cc2)CCc2ccccc2C1)C(=O)N[C@@H](CCCN=C(N)N)C(=O)N[C@@H](CCCN=C(N)N)C(=O)N[C@H](C)C(=O)N[C@@H](CCCN=C(N)N)C(=O)N1CCC[C@H]1C(=O)N[C@@H](CCCCN)C(N)=O,74,,,,,,,,
CC(C)C[C@H](NC(=O)[C@@H](CCc1ccccc1)NC(=O)CNC(=O)CNC(=O)[C@@H](N)Cc1ccc(O)cc1)C(=O)N[C@@H](CCCN=C(N)N)C(=O)N[C@@H](CCCN=C(N)N)C(=O)N[C@H](C)C(=O)N[C@@H](CCCN=C(N)N)C(=O)N1CCC[C@H]1C(=O)N[C@@H](CCCCN)C(N)=O,95,13.7,190,0.66,5.2,,,,
CC(C)C[C@H](NC(=O)C1(NC(=O)CNC(=O)CNC(=O)[C@@H](N)Cc2ccc(O)cc2)Cc2ccccc2C1)C(=O)N[C@@H](CCCN=C(N)N)C(=O)N[C@@H](CCCN=C(N)N)C(=O)N[C@H](C)C(=O)N[C@@H](CCCN=C(N)N)C(=O)N1CCC[C@H]1C(=O)N[C@@H](CCCCN)C(N)=O,39,,,26.5,,364,> 10000,,Ki ratio [5]: kappa/mu/delta
CC(C)C[C@H](NC(=O)[C@H](CCc1ccccc1)NC(=O)CNC(=O)CNC(=O)[C@@H](N)Cc1ccc(O)cc1)C(=O)N[C@@H](CCCN=C(N)N)C(=O)N[C@@H](CCCN=C(N)N)C(=O)N[C@H](C)C(=O)N[C@@H](CCCN=C(N)N)C(=O)N1CCC[C@H]1C(=O)N[C@@H](CCCCN)C(N)=O,100,,,1.73,,47,5570,46.9,
CC(C)C[C@H](NC(=O)[C@@H](Cc1ccccc1)NC(=O)CNC(=O)CNC(=O)[C@@H](N)Cc1ccc(O)cc1)C(=O)N[C@@H](CCCN=C(N)N)C(=O)N[C@@H](CCCN=C(N)N)C(=O)N[C@H](C)C(=O)N[C@@H](CCCN=C(N)N)C(=O)N1CCC[C@H]1C(=O)N[C@@H](CCCCN)C(N)=O,100,4.2,6.57,,1.24,,,,Ki ([3]; cho): 0.11 nM
CC(C)C[C@H](NC(=O)[C@H](Cc1ccccc1)N(C)C(=O)CNC(=O)CNC(=O)[C@@H](N)Cc1ccc(O)cc1)C(=O)N[C@@H](CCCN=C(N)N)C(=O)N[C@@H](CCCN=C(N)N)C(=O)N[C@H](C)C(=O)N[C@@H](CCCN=C(N)N)C(=O)N1CCC[C@H]1C(=O)N[C@@H](CCCCN)C(N)=O,,1.03,56.1,,3.56,,,,Ki ([3]; cho): 0.62 nM
CC(C)C[C@H](NC(=O)[C@@H]1Cc2ccccc2CN1C(=O)CNC(=O)CNC(=O)[C@@H](N)Cc1ccc(O)cc1)C(=O)N[C@@H](CCCNC(=N)N)C(=O)N[C@@H](CCCNC(=N)N)C(=O)N[C@H](C)C(=O)N[C@@H](CCCNC(=N)N)C(=O)N1CCC[C@H]1C(=O)N[C@@H](CCCCN)C(N)=O,,,,4.69,,206,3590,29.4,
CC(C)C[C@H](NC(=O)[C@@](C)(Cc1ccccc1)NC(=O)CNC(=O)CNC(=O)[C@@H](N)Cc1ccc(O)cc1)C(=O)N[C@@H](CCCN=C(N)N)C(=O)N[C@@H](CCCN=C(N)N)C(=O)N[C@H](C)C(=O)N[C@@H](CCCN=C(N)N)C(=O)N1CCC[C@H]1C(=O)N[C@@H](CCCCN)C(N)=O,100,3.24,157,,36.5,,,,Ki ([3]; cho): 3.2 nM
CC(C)C[C@H](NC(=O)[C@@H](Cc1ccccc1)N(C)C(=O)CNC(=O)CNC(=O)[C@@H](N)Cc1ccc(O)cc1)C(=O)N[C@@H](CCCN=C(N)N)C(=O)N[C@@H](CCCN=C(N)N)C(=O)N[C@H](C)C(=O)N[C@@H](CCCN=C(N)N)C(=O)N1CCC[C@H]1C(=O)N[C@@H](CCCCN)C(N)=O,99,,,,,,,,Ki ratio [6]: kappa/mu/delta
CC(C)C[C@H](NC(=O)[C@@H]1Cc2ccccc2CN1C(=O)CNC(=O)CNC(=O)[C@@H](N)Cc1ccc(O)cc1)C(=O)N[C@@H](CCCN=C(N)N)C(=O)N[C@@H](CCCN=C(N)N)C(=O)N[C@H](C)C(=O)N[C@@H](CCCN=C(N)N)C(=O)N1CCC[C@H]1C(=O)N[C@@H](CCCCN)C(N)=O,91,,,,,,,,Ki ratio [7]: kappa/mu/delta
CC(C)C[C@H](NC(=O)[C@]1(NC(=O)CNC(=O)CNC(=O)[C@@H](N)Cc2ccc(O)cc2)CCc2ccccc2C1)C(=O)N[C@@H](CCCNC(=N)N)C(=O)N[C@@H](CCCNC(=N)N)C(=O)N[C@H](C)C(=O)N[C@@H](CCCNC(=N)N)C(=O)N1CCC[C@H]1C(=O)N[C@@H](CCCCN)C(N)=O,,,,9.54,,88.3,> 10000,573,
CC(C)C[C@H](NC(=O)[C@@]1(NC(=O)CNC(=O)CNC(=O)[C@@H](N)Cc2ccc(O)cc2)CCc2ccccc2C1)C(=O)N[C@@H](CCCN=C(N)N)C(=O)N[C@@H](CCCN=C(N)N)C(=O)N[C@H](C)C(=O)N[C@@H](CCCN=C(N)N)C(=O)N1CCC[C@H]1C(=O)N[C@@H](CCCCN)C(N)=O,96,,,0.89,,32.9,> 10000,72.4,
CC(C)C[C@H](NC(=O)[C@H](Cc1ccccc1)NC(=O)CNC(=O)CNC(=O)[C@@H](N)Cc1ccc(O)cc1)C(=O)N[C@@H](CCCN=C(N)N)C(=O)N[C@@H](CCCN=C(N)N)C(=O)N[C@H](C)C(=O)N[C@@H](CCCN=C(N)N)C(=O)N1CCC[C@H]1C(=O)N[C@@H](CCCCN)C(N)=O,73,,,8.91,,123,,515,Ki [8]: > 10000 nM
